pIC50: −log10 of the molar value. Active and inactive are the calls of the source. The calls are words filed in the database; no cut-off is given here.
Assays:
HepG2 [1] = experiment: Antiproliferative activity against human HepG2 cells incubated for 72 hrs by CCK8 cells; assay type: functional, cell-based; details: HepG2, 72 h
Outline: (§1)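 CCK-8 proliferation assay. 10,000 cells per well were preincubated 24 h at 37 °C with 5% CO2, then given compound dissolved in DMSO and incubated 72 h. CCK-8 was added for 4 h and absorbance read at 450 nm. IC50 was taken from dose-response curves as mean ± SEM of at least three independent experiments, with paclitaxel as positive control. HepG2 and L-O2 were grown in DMEM/10% FBS; A549 and RPMI-8226 in RPMI 1640/10% FBS.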

RPMI-8226 = experiment: Antiproliferative activity against human RPMI8226 cells incubated for 72 hrs by CCK8 cells; assay type: functional, cell-based; details: RPMI-8226, 72 h; outline: as §1
A549 = experiment: Antiproliferative activity against human A549 cells incubated for 72 hrs by CCK8 cells; assay type: functional, cell-based; details: A549, 72 h; outline: as §1
PLC-PRF-5 [2] = experiment: Antiproliferative activity against human PLC/PRF/5 cells incubated for 72 hrs by CCK8 cells; assay type: functional, cell-based; details: PLC-PRF-5, 72 h
HepG2 [3] = experiment: Inhibition of colony formation in human HepG2 cells at 0.1 to 1 uM incubated for 10 days by crystal violet staining based microscopic method; assay type: functional, cell-based
Outline: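 Five hundred cells plated per 30 mm dish and left 12 h. Medium with compound was added (0, 0.1, 0.5, 1 µM) or DMSO as negative control, and cells grew 10 days. Colonies were fixed in methanol 15 min, stained with 0.1% crystal violet 15 min, photographed and counted. Colony size was checked by microscope. Relative colony number is mean ± SD of ≥3 independent experiments.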

PLC-PRF-5 [4] = experiment: Induction of cell cycle arrest in human PLC/PRF/5 cells assessed as accumulation at G1 phase at 0.25 uM incubated for 24 hrs by PI staining based flow cytometric analysis (reference value: 34.78%); assay type: functional
PLC-PRF-5 [5] = experiment: Induction of cell cycle arrest in human PLC/PRF/5 cells assessed as accumulation at G2 phase at 0.25 uM incubated for 24 hrs by PI staining based flow cytometric analysis (reference value: 18.05%); assay type: functional
PLC-PRF-5 [6] = experiment: Induction of cell cycle arrest in human PLC/PRF/5 cells assessed as accumulation at S phase at 0.5 uM incubated for 24 hrs by PI staining based flow cytometric analysis (reference value: 42.03%); assay type: functional
PLC-PRF-5 [7] = experiment: Induction of cell cycle arrest in human PLC/PRF/5 cells assessed as accumulation at G2 phase at 0.5 uM incubated for 24 hrs by PI staining based flow cytometric analysis (reference value: 18.05%); assay type: functional
HepG2 [8] = experiment: Induction of cell cycle arrest in human HepG2 cells assessed as accumulation at G2 phase at 0.25 uM incubated for 24 hrs by PI staining based flow cytometric analysis (reference value: 25.55%); assay type: functional
HepG2 [9] = experiment: Induction of cell cycle arrest in human HepG2 cells assessed as accumulation at G1 phase at 1 uM incubated for 24 hrs by PI staining based flow cytometric analysis (reference value: 37.06%); assay type: functional
HepG2 [10] = experiment: Induction of cell cycle arrest in human HepG2 cells assessed as accumulation at S phase at 1 uM incubated for 24 hrs by PI staining based flow cytometric analysis (reference value: 35.46%); assay type: functional
HepG2 [11] = experiment: Induction of cell cycle arrest in human HepG2 cells assessed as accumulation at G2 phase at 1 uM incubated for 24 hrs by PI staining based flow cytometric analysis (reference value: 25.55%); assay type: functional
PLC-PRF-5 [12] = experiment: Induction of apoptosis in human PLC/PRF/5 cells assessed as live cells at 0.25 uM incubated for 24 hrs by annexin V staining based cell counting method (reference value: 88.95%); assay type: functional
PLC-PRF-5 [13] = experiment: Induction of apoptosis in human PLC/PRF/5 cells assessed as necrotic cells at 0.5 uM incubated for 24 hrs by annexin V staining based cell counting method (reference value: 0.59%); assay type: functional
PLC-PRF-5 [14] = experiment: Induction of apoptosis in human PLC/PRF/5 cells assessed as live cells at 1 uM incubated for 24 hrs by annexin V staining based cell counting method (reference value: 88.95%); assay type: functional
HepG2 [15] = experiment: Induction of apoptosis in human HepG2 cells assessed as early apoptotic cells at 0.5 uM incubated for 24 hrs by annexin V staining based cell counting method (reference value: 3.60%); assay type: functional
HepG2 [16] = experiment: Induction of apoptosis in human HepG2 cells assessed as necrotic cells at 1 uM incubated for 24 hrs by annexin V staining based cell counting method (reference value: 3.40%); assay type: functional
PLC-PRF-5 [17] = experiment: Induction of mitochondrial membrane potential loss in human PLC/PRF/5 cell incubated for 24 hrs by JC1 staining based fluorescence microscopic method; assay type: functional
Outline: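 Cells seeded in 12-well plates, cultured 12 h, treated 24 h (0, 0.25, 0.5, 1 µM). After a PBS wash, stained with JC-1 in medium for 20 min at 37 °C and washed three times. Red aggregate and green monomer fluorescence were imaged by fluorescence microscopy; the red/green ratio was taken; three independent experiments.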

PLC-PRF-5 [18] = experiment: Induction of ROS generation in human PLC/PRF/5 cells by DCFH-DA staining-based flow cytometric analysis; assay type: functional, cell-based
Outline: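 Cells were treated with 0, 0.25, 0.5 or 1 µM compound, stained with 10 µM DCFH-DA for 20 min at 37 °C, washed three times, resuspended in PBS and read by flow cytometry. Data are mean ± SD of three independent experiments.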

PLC-PRF-5 [19] = experiment: Induction of apoptosis in human PLC/PRF/5 cells assessed as down regulation of Bcl2 protein expression level incubated for 24 hrs by Western blot analysis; assay type: functional, cell-based
Outline: (§2)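 Cells were treated 24 h in DMEM with 0, 0.25, 0.5, 1.0 or 1.25 µM compound. Adherent and floating cells were lysed in RIPA on ice and protein measured by BCA. Equal protein was run on 7.5–12.5% SDS-PAGE and transferred to PVDF. Membranes were blocked in 5% milk/PBST, incubated with primary antibody overnight at 4 °C, and detected by ECL.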

PLC-PRF-5 [20] = experiment: Induction of apoptosis in human PLC/PRF/5 cells assessed as upregulation of Bax protein expression level incubated for 24 hrs by Western blot analysis; assay type: functional, cell-based; outline: as §2
HepG2 [21] = experiment: Induction of apoptosis in human HepG2 cells assessed as upregulation of cleaved caspase 3 protein expression level incubated for 24 hrs by Western blot analysis; assay type: functional, cell-based; outline: as §2
HepG2 [22] = experiment: Induction of apoptosis in human HepG2 cells assessed as upregulation of cleaved PARP protein expression level incubated for 24 hrs by Western blot analysis; assay type: functional, cell-based; outline: as §2
PLC-PRF-5 [23] = experiment: Antitumour activity against human PLC/PRF/5 cells xenografted in nude mouse assessed as tumour growth inhibition at 10 mg/kg, iv administrated once every 3 days for 4 weeks; assay type: functional, organism-based
Outline: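 PLC/PRF/5 xenograft. 2 × 10^7 cells in 0.2 mL saline were injected s.c. into the right forelimb of nude mice. At about 120 mm3, mice were randomized into 3 groups of 6 and dosed i.v. at 10 mg/kg once every three days for 4 weeks. Vehicle was 10% N-methylpyrrolidone/12% Tween-80/78% saline. Volume (a×b²/2) and body weight were recorded daily, and tumors were excised and weighed at the end.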

For `C=C1C(=O)[C@]23[C@H](OC(=O)/C=C/c4ccc(OC)cc4)[C@H]1CC[C@H]2[C@@]12CO[C@]3(O)[C@@H](O)[C@@H]1C(C)(C)CC[C@@H]2O`, the pIC50 (HepG2 [1]) was 5.87, the pIC50 (RPMI-8226) was 5.07 and the pIC50 (A549) was 4.92. For the same molecule, the pIC50 (PLC-PRF-5 [2]) was 6.11, the inhibition (HepG2 [3]) was “Active” and the Activity (PLC-PRF-5 [4]) was 37.17%. For the same molecule, the Activity (PLC-PRF-5 [5]) was 12.59%, the Activity (PLC-PRF-5 [6]) was 39.83% and the Activity (PLC-PRF-5 [7]) was 13.58%. It also gave an Activity (HepG2 [8]) of 24.78%, an Activity (HepG2 [9]) of 42.33% and an Activity (HepG2 [10]) of 30.88%. The Activity (HepG2 [11]) was 22.67%, the Activity (PLC-PRF-5 [12]) was 80.53% and the Activity (PLC-PRF-5 [13]) was 0.82%. The Activity (PLC-PRF-5 [14]) was 33.5%, the Activity (HepG2 [15]) was 8.95% and the Activity (HepG2 [16]) was 4.1%. For the same molecule, the Activity (PLC-PRF-5 [17]) was “Dose-dependent effect”, the Activity (PLC-PRF-5 [18]) was “Dose-dependent effect” and the Activity (PLC-PRF-5 [19]) was “Dose-dependent effect”. For the same molecule, the Activity (PLC-PRF-5 [20]) was “Dose-dependent effect”, the Activity (HepG2 [21]) was “Dose-dependent effect” and the Activity (HepG2 [22]) was “Dose-dependent effect”. The TGI (PLC-PRF-5 [23]) was “Active”.

Source: ChEMBL document CHEMBL4364265, “Oridonin derivatives as potential anticancer drug candidates triggering apoptosis through mitochondrial pathway in the liver cancer cells” (Eur J Med Chem, 2019)
